Screening results from PubChem.
OXTR ag – activates the human oxytocin receptor; CHO-OTR cells, Fluo-8 calcium fluorescence; normalized: DMSO 0%, oxytocin 100%; activation, % at 3 µM; P30559; 0.32% of 320,000 active;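 active = activation above the mean of all tested compounds plus 3 SD, cutoff set per screening run, cut at about 20% in these data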;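 note: peak over basal fluorescence ratio from a 100 s FLIPR kinetic read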
Target sequence (P30559 whole entry, looked up): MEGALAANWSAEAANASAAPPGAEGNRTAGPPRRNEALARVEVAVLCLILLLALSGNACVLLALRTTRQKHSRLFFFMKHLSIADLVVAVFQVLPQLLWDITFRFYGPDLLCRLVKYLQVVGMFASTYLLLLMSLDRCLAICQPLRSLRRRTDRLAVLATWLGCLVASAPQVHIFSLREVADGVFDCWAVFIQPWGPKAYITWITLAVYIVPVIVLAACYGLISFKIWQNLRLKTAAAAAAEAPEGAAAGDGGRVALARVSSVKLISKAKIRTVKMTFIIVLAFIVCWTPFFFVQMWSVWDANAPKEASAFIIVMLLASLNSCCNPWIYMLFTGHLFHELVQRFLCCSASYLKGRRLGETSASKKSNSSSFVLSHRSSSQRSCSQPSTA
OXTR potentiate – potentiates the human oxytocin receptor response; activation, % at 3 µM; 0.061% of 320,000 active; CHO-OTR cells, Fluo-8 calcium fluorescence, potentiator mode; 0% = oxytocin EC15, 100% = EC100; P30559; AID 2445;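 active = activation above that plate's cutoff, the mean activation of tested compounds plus 3 SD, cut at about 6.6% in these data, passing the limit was not always enough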
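Assay system: CHO cell line stably expressing human OTR | Also added: Oxytocin at about EC15, sub-maximal agonist stimulus | Times: Compound 6 min at room temperature before oxytocin, 100 s read | Measured by: Fluo-8 intracellular calcium fluorescence, ex 470-495, em 515-575 nm | Controls: EC15 oxytocin alone as 0%, 75 nM oxytocin as 100%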
TAAR1 ag – human TAAR1 agonism; activation, % at 3 µM; 0.99% of 360,000 active; Q96RJ0; CHO RD-HGA16 TAAR1, Fluo-8 calcium fluorescence; vehicle wells 0%, saturating PEA agonist 100%; AID 624467;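 active = activation above the mean activation of all test compounds in the run plus 3 SD, cut at about 38% in these data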
Target sequence (Q96RJ0 whole entry, looked up): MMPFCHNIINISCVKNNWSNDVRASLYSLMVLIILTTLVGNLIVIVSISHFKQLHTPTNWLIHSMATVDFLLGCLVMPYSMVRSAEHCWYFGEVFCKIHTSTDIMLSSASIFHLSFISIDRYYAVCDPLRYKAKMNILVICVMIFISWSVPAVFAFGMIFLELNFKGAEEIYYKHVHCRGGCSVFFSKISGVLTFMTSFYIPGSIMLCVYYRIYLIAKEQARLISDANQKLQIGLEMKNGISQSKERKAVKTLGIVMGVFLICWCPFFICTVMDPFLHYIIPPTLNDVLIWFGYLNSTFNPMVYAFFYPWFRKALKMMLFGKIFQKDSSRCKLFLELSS
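System: CHO RD-HGA16 cells carrying human TAAR1 plus Gα16; Incubation: 17-24 h seeding, 75 min 37 °C dye, 30 min RT; Measured by: Fluo-8 fluorescence, 5 s baseline then 140 s kinetic read; Control set: DMSO and PEA EC100; Replication: single well for each compound.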
V1aR counter – V1a receptor agonism, counter-screen for OXTR agonists; P37288; CHO-V1R cells, Fluo-8 calcium fluorescence, agonist mode; 0% DMSO, 100% 3 nM vasopressin; activation, % at 3 µM; 0.25% of 320,000 active; AID 2797;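 active = activation above the mean activation of all tested compounds plus 3 SD, per screening run, cut at about 20% in these data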;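 note: signal is peak over basal fluorescence ratio across a 100 second FLIPR read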
TAAR1 antag – human TAAR1 antagonism. Q96RJ0. CHO RD-HGA16 TAAR1, Fluo-8 calcium fluorescence, antagonist. inhibition, % at 3 µM. 1.5% of 360,000 active. AID 624466;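 active = inhibition above a per-plate cutoff, the mean inhibition of test compounds on that plate plus 3 SD, cut at about 49% in these data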
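test system = CHO RD-HGA16 cells bearing hTAAR1 | replication = singlicate | controls = DMSO-only wells and EC80 β-PEA-stimulated wells | reagent = EC80 β-phenethylamine stimulus | read-out basis = percent inhibition of PEA-evoked calcium signal, max/basal emission ratio | schedule = seeding 17-24 h prior, 75-min 37 °C, 30-min RT dye loading | signal = kinetic Fluo-8 calcium fluorescence measurement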
TAAR1 nonsel count – nonselective antagonist in TAAR1 antagonist counter-screen. shares compounds with TAAR1 antag. counterscreen cell line, calcium fluorescence, antagonist mode. inhibition, % at 3 µM. 77% of 2,400 active; in the data active = inhibition above about 22%;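 note: CHO-Ga16 host cells stimulated with ATP at an EC80 level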
TAAR1 ant conf – human TAAR1 antagonism, confirmed; shares compounds with TAAR1 antag; TAAR1-expressing cells, fluorescence antagonist read-out; inhibition, % at 3 µM; 40% of 2,400 active; in the data active = inhibition above about 49%;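 note: CHO-Ga16 host cells challenged with agonist PEA near its EC80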
Ga16 ag counter – nonselective Ga16 agonism, counter-screen. shares compounds with TAAR1 antag. activation, % at 3 µM. Ga16-expressing cells, calcium fluorescence, agonist counterscreen. 18% of 2,400 active. AID 651953; in the data active = activation above about 12%
TAAR1 ag count – activates human TAAR1 in antagonist counter-screen. 2% of 2,400 active. hTAAR1 cell line, fluorescence activation, agonist mode. activation, % at 3 µM. AID 651955. shares compounds with TAAR1 antag; in the data active = activation above about 37%;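 note: CHO cells stably expressing TAAR1 with calcium dye readout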
A number is an active result; 0 = inactive; - = no result given. Compounds with a hit are over-represented: about 2.3% of the library has one in this group of screens.

SMILES	OXTR ag	OXTR potentiate	TAAR1 ag	V1aR counter	TAAR1 antag	TAAR1 nonsel count	TAAR1 ant conf	Ga16 ag counter	TAAR1 ag count
O=C1CN(C(=O)COC(=O)c2cccs2)c2ccccc2N1	0	0	0	0	61.0	0	0	0	0
O=C(Cn1cnc2c(OCc3ccccc3)ncnc21)N[C@H](CO)Cc1cc2ccccc2[nH]1	0	0	0	0	0	-	-	-	-
O=C(Nc1ccc(N2CCCCC2)c(Cl)c1)c1ccc(N2CCOCC2)c([N+](=O)[O-])c1	0	0	0	0	0	-	-	-	-
N#Cc1nc(COc2ccc(Cl)cc2)oc1NCc1ccc2c(c1)OCO2	0	0	0	0	50	22	0	0	0
COC(CNC(=O)c1ccc(N2CCc3ccccc32)c([N+](=O)[O-])c1)OC	0	0	0	0	0	-	-	-	-
COc1cccc(NC(=O)COc2cc(O)c3c(c2)OC(C)(C)CC3=O)c1	0	0	0	0	60	27	0	0	0
O=C(Cc1cccs1)Nc1nc(-c2ccc(F)c(F)c2)cs1	0	0	0	0	72	39	55	0	0
COc1cc2c(c(OC)c1OC)C1(CCCCC1)CC2NC(=O)c1ccncc1 (centres undefined)	-	-	0	-	0	-	-	-	-
Cc1cc(=O)oc2c3c(cc(OCC(=O)NCCN4CCOCC4)c12)OC(C)(C)CC3	0	0	0	0	0	-	-	-	-
CC(=O)Nc1ccc(NC2=C(Cl)C(=O)c3ccccc3C2=O)cc1	-	-	0	-	65	40	0	0	0
Cc1ccc(S(=O)(=O)c2c(C)nn(C(C)(C)C)c2OC(=O)c2cccs2)cc1	0	0	0	0	0	-	-	-	-
O=C(Cc1c[nH]c2ccccc12)Nc1ccc(Nc2cccnc2)c(-c2ccc(-c3ccccc3)cc2F)c1	-	-	0	-	58	33	0	0	0
COc1ccccc1NS(=O)(=O)c1ccc2oc(SC(C)C(=O)N3CCNC3=O)nc2c1 (centres undefined)	0	0	0	0	74	40	52	16	0
O=C(O)Cn1c(=O)c2c3c(sc2n(Cc2ccccc2F)c1=O)CCCC3	0	0	0	0	56.0	0	0	0	0
Cc1ccc2nc(-c3ccc(NC(=O)CSc4nc(N)cc(=O)[nH]4)cc3)sc2c1	0	0	0	0	103	0	0	0	0
COc1ccc(NC(=O)Nc2cccc3c2O[C@H](CN(C)C(=O)Nc2ccc4c(c2)OCO4)[C@@H](C)CN([C@H](C)CO)C3=O)cc1	0	0	0	0	65.0	33.0	53.0	0	0
COc1cc(/C=C/c2nc(-c3ccccc3O)n[nH]2)cc(OC)c1OC	0	0	0	0	72	22	51	0	0
COc1ccccc1NC(=O)Nc1nc(CC(=O)N2CCN(c3ccc(F)cc3)CC2)cs1	0	0	0	0	72.3	45.6	57.4	12.9	0
O=C1NC(=Nc2ccccc2)S/C1=C\c1cccn1-c1ccccc1	0	0	0	0	73	32	0	0	0
COC(=O)c1cc2c(c3c4ccccc4n(S(=O)(=O)c4ccc(C)cc4)c13)C(=O)N(Cc1ccccc1)C2	-	-	0	-	0	-	-	-	-
COc1cc(C(C)=O)ccc1OCC(=O)Nc1ccccc1N1CCCC1	0	0	0	0	0	-	-	-	-
COCCNc1nc(NCc2ccccc2OC)c2sccc2n1	-	-	0	-	0	-	-	-	-
COc1ccc(/C=C/C(=O)Nc2ccc(C)c(S(=O)(=O)N3CCOCC3)c2)cc1	0	0	0	0	65	31	0	13	0
N#Cc1ccccc1S(=O)(=O)N1CCN(CC(=O)Nc2ccccc2C(=O)NC2CC2)CC1	0	0	0	0	56	24	0	0	0
O=C1c2ccccc2C(Nc2ccccc2)N1Cc1ccc2c(c1)OCO2 (centres undefined)	0	0	0	0	0	-	-	-	-
SMILES	OXTR ag	OXTR potentiate	TAAR1 ag	V1aR counter	TAAR1 antag	TAAR1 nonsel count	TAAR1 ant conf	Ga16 ag counter	TAAR1 ag count
C=Cc1cc2c(cc1O)CCC1C2CCC2(C)C(O)CCC12 (centres undefined)	-	-	0	-	58	23	0	0	0
O=C(Nc1ccc(N2CCN(C(=O)c3ccco3)CC2)cc1)c1ccc2c(c1)OCO2	0	0	0	0	0	-	-	-	-
Cc1cc(C)cc(N(CC(=O)NCc2ccco2)C(=O)c2snc(C(N)=O)c2N)c1	0	0	0	0	0	-	-	-	-
O=C(NCCc1ccccc1)c1ccc2c(c1)S(=O)(=O)c1ccccc1C2=O	0	0	0	0	51.7	0	0	0	0
Cc1nn(-c2ccc([N+](=O)[O-])cc2)c2c1C(c1cccc(Br)c1)N1C(=N2)C(=O)Nc2ccccc21 (centres undefined)	0	0	0	0	0	-	-	-	-
Cc1coc(NC(=O)CSc2nc(-c3ccc(Cl)cc3)cc(C(F)(F)F)c2C#N)n1	0	0	-	0	-	0	-	0	-
O=C(COc1ccc(Cl)cc1)Nc1nc(-c2cccs2)cs1	0	0	0	0	68	23	0	0	0
CC1=C(C(=O)Nc2cc(C(=O)N3CCN(c4cccc(C)c4C)CC3)ccc2C)SCCO1	0	0	0	0	62	34	0	0	0
Cc1cc(/C=N/NC(N)=S)c(C)n1-c1ccc(Br)cc1	0	0	0	0	95	0	92	12	0
O=C(Nc1ccc(N2CCOCC2)c(Cl)c1)c1ccc(Cl)cc1	0	0	0	0	57	24	49	0	0
O=C(COc1ccccc1Cl)NC(=S)Nc1ccc(CN2CCOCC2)cc1	0	0	0	0	73	47	51	0	0
CCN=C(NCC)SC1CC(=O)N(c2cccc(OCC)c2)C1=O (centres undefined)	0	0	0	0	71	26	50	0	0
CC(=O)Nc1ccc(NC(=O)COc2cccc3c2OC(C)(C)C3)cc1	0	0	0	0	0	-	-	-	-
O=S(=O)(Nc1ccc2c(c1)OCO2)c1ccc(F)c(F)c1	0	0	0	0	0	-	-	-	-
Cc1ccccc1Oc1ccc2c(c1)[C@@H]1C[C@H](N(C)C(=O)Nc3cc(Cl)cc(Cl)c3)[C@H]([C@H](C)O)C(=O)N1CC2	-	-	0	-	0	-	-	-	-
CC(C)c1nc2scc(-c3ccc(Cl)cc3)c2c(=O)n1N	0	0	0	0	65.6	31.6	0	0	0
Cc1ccc(C(C)C)c(OCCN(C)C)c1	0	0	0	0	0	-	-	-	-
